# Only a selection was taken, and hits are over-represented in it overall.
# PostGolgi ctrl: yeast control strain growth, post-Golgi counter-screen. efflux-deficient yeast background strain, growth absorbance A615, 16 h. actives 5% (n = 98,000). inhibition, % at 10 µM
# Yeast lifespan up: extends the lifespan of yeast; AID 775; S. cerevisiae growth with nicotinamide, OD615; deaD strain in restrictive glucose medium; inhibition of the nicotinamide effect, % at 10 µM; actives 0.68% (n = 130,000);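 active = inhibition above a set limit, placed 3 SD over the median of all compounds, cut at about 26% in these data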
#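 Test system – modified budding yeast, DeaD strain · Compound – single dose 10 µM compound, 0.25% DMSO · Times – culture preincubation 4 h, compound exposure 48 h, both 30 °C · Detection – optical density (absorbance) at 615 nm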
# Yeast growth inh: reduces growth of yeast BB579 in restrictive medium | S. cerevisiae BB579 growth, OD615, 48 h | inhibition, % at 10 µM | actives 0.51% (n = 140,000) | AID 804;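 active = inhibition above a set limit, 3 SD over the mean compound inhibition, cut at about 44% in these data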
#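 Assay system: S. cerevisiae DeaD strain BB579 yeast. Medium: CSMM-D restrictive synthetic medium containing dextrose (glucose). Times: 4 h cell preincubation, 48 h compound exposure, 30 °C humidified. Signal: OD615 turbidity measurement. Benchmarks: positive control amphotericin B 10 µg/mL.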
# PostGolgi yeast: growth inhibition of a yeast mutant, post-Golgi transport screen; post-Golgi transport phenotypic cell assay; inhibition, % at 10 µM; actives 0.9% (n = 98,000); AID 739;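 also: yeast cells grown in 1536-well plates; yeast grown about 18 h at 30C before absorbance read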
# A number is an active result; - = inactive; . = not tested or not shown. Rule as the data show it, unless noted: active = inhibition above about 30%; inactive = the rest.
SMILES,PostGolgi ctrl,Yeast lifespan up,Yeast growth inh,PostGolgi yeast
CCN(CC)CCn1c2ccccc2c2cnc(N)c(C#N)c21,52,-,-,-
COc1ccc(NC(=O)CCN2C(=O)C3C4CCC(C4)C3C2=O)cc1 (centres undefined),.,-,-,.
Cc1ccc(OC(=O)c2cccc(S(=O)(=O)N3CCCC3)c2)c(-n2nc3ccccc3n2)c1,.,-,-,.
Cc1cc(C)cc(NC(=O)CSc2nc3c(c(=O)n2C)SC(C)C3)c1 (centres undefined),-,-,-,-
Cc1csc(-c2cnn(-c3ccccc3)c2NC(=O)c2cccc(C(F)(F)F)c2)n1,34,-,-,-
O=C(Nc1scc(-c2cccs2)c1C(=O)O)c1cccs1,-,35,-,-
CC(=O)Nc1cccc(NC(=O)CSc2ncc(-c3ccc(Cl)cc3)n2Cc2ccco2)c1,37,-,-,-
Cc1ccc(S(=O)(=O)N(C(=O)c2ccncc2)c2ccc(OC(=O)c3ccncc3)c3ccccc23)cc1,.,-,-,.
COc1ccc(CN(C#N)c2nc(SC)nc(N(C)C)n2)cc1,41,-,-,-
O=C(CSc1c[nH]c2ccccc12)N1CCCc2ccccc21,31.4,-,-,-
O=C(NC1CCN(C(=O)N2c3ccccc3Sc3ccccc32)CC1)c1ccco1,-,-,-,-
CCCOc1ccc(C(=O)NNC(=S)NC(C)=O)cc1,32,-,-,47
C/C=C/Cn1c(SC)nc2c1c(=O)[nH]c(=O)n2C,-,-,-,-
Cc1cc(C)cc(C(=O)N2CC(C)OC(C)C2)c1 (centres undefined),-,-,-,-
Cc1cc(C)nc(N/N=C/C(Cl)=C/c2ccccc2)n1,-,-,-,31
COc1ccc(CC(=O)Oc2cc(C)[nH]c(=O)c2[N+](=O)[O-])cc1,.,-,-,.
O=C(CNC(=O)c1ccc(S(=O)(=O)N2CCCC2)cc1)N/N=C/c1ccc(Cl)cc1Cl,.,-,-,.
CCC(C)n1c(=O)c(C(=O)Nc2ccccc2S(N)(=O)=O)c(O)c2ccccc21 (centres undefined),30.4,-,-,-
Oc1c(CN2CCc3ccccc3C2)cc(Cl)c2cccnc12,-,-,99,-
CCOc1ccc(NC(=O)N(C2CCCCC2)C(C)c2cccnc2)cc1 (centres undefined),-,-,-,63
N/C(Cc1ccccc1)=N\OC(=O)c1cccc2ccccc12,.,-,84,.
Cc1cccc(N2C(=O)c3cccc4c(N(C)CCO)ccc(c34)C2=O)c1,-,-,-,-
C(=N\Nc1nc2ccccc2s1)/c1cccs1,31.2,-,-,-
Cc1nn2c(N3CCOCC3)c3c(nc2c1-c1ccccc1)CCCC3,79,-,-,-
Cc1cccc(N2C(=O)CC(SC(=Nc3ccccc3)Nc3ccccc3)C2=O)c1 (centres undefined),-,-,-,-
SMILES,PostGolgi ctrl,Yeast lifespan up,Yeast growth inh,PostGolgi yeast
CCN(CC)S(=O)(=O)c1ccc(NCc2ccccc2)nc1,38,-,-,-
CC1(CCc2ccccc2)NC(=S)N(c2ccccc2)N1 (centres undefined),.,-,96,.
O=C(CSc1nc(C2CCCCC2)n(-c2ccccc2)n1)NCC(F)(F)F,.,-,-,.
CCOC(=O)c1sc(NC(C)=O)c(C(=O)OCC)c1C,-,-,-,-
N#CSCC(=O)c1cccc2ccccc12,.,-,84,.
CC(C)CN1C(=O)c2ccc(NC(=O)c3cccs3)cc2C1=O,-,-,-,-
Cc1cc2n(n1)C(c1ccccc1)CC(c1ccc(Br)cc1)=N2 (centres undefined),.,-,-,.
CC(=O)Nc1ccc(-c2nnc(SCC(=O)NCc3ccco3)n2C)cc1,33,-,-,-
CCc1cc(C(c2ccc(OC)c(OC)c2)N2CCOCC2)c(NC(=O)c2ccccc2)s1 (centres undefined),.,-,-,.
CCCSc1oc(-c2ccco2)nc1S(=O)(=O)c1ccccc1,33,-,-,-
O=[N+]([O-])c1cc(C(F)(F)F)ccc1NCCc1c[nH]c2ccc(O)cc12,55,-,-,-
Cc1cccc(OCC(=O)N/N=C/c2cn[nH]c2-c2ccc(Cl)c(Cl)c2)c1,38,-,-,-
Cc1cc(C)nc(SCNC(=O)c2ccc(F)cc2)n1,-,-,-,31.6
COc1ccccc1Cn1c(=O)c2ccccc2n2c(SCc3csc(C)n3)nnc12,-,-,-,-
CCN(CC)c1nc(N)c2c(N)nc3c(c2c1C#N)CC(c1ccccc1)O3 (centres undefined),-,-,-,-
Cc1csc(SCC(=O)NC(=O)NCc2ccccc2)n1,42,-,-,-
Cc1cc(C)nc(N/N=C/c2ccccc2)n1,-,-,-,-
O=C(NCCc1ccccc1)C(=O)c1c(-c2ccccc2)[nH]c2ccccc12,.,-,-,.
CCCCOC(=O)c1ccc(NC(=O)Nc2ccc(OC)c(OC)c2)cc1,-,-,-,-
CCCc1nc(SCC(=O)Nc2ccccc2)c2c(=O)n(C)c(=O)n(C)c2n1,-,-,-,-
O=C(O)c1cc(Cl)c(Cl)cc1C(=O)N1CCOCC1,.,.,-,.
CC(=O)N1C=CN(C(C)=O)C(c2cn(C)c3ccccc23)C1c1cn(C)c2ccccc12 (centres undefined),33.6,-,-,-
CCn1c(SCC(=O)NCc2ccccc2)nc2ccccc2c1=O,-,-,-,-
Cc1ccc(CN(C#N)c2nc(C)cc(C)n2)cc1,-,-,-,-
COCCCNC(CC(=O)Nc1ccc(OC)cc1OC)C(=O)O (centres undefined),-,101,-,-
SMILES,PostGolgi ctrl,Yeast lifespan up,Yeast growth inh,PostGolgi yeast
O=C(CCNC(=O)Cn1ccc2ccccc2c1=O)NCCc1ccccc1Cl,.,-,-,.
C=CCN(c1ccc(C(=O)NC(C)C)cc1)S(C)(=O)=O,-,-,-,-
Cc1ccc(N(C(=O)Cn2nnc(-c3ccccc3)n2)C(C(=O)NC2CCCCC2)c2ccccn2)cc1C (centres undefined),.,-,-,.
COc1ccc(-n2ccnc2SCC(=O)Nc2ccccc2)cc1,37,-,-,-
Cc1cc(C)cc(C(=O)NCC(=O)OCC(=O)c2cc(C)n(CC(F)(F)F)c2C)c1,.,-,-,.
Fc1ccccc1CSc1ncnc2sc3c(c12)CCCC3,.,-,-,.
OC(COc1ccc2cc(Br)ccc2c1)CN1CCN(c2ccccn2)CC1 (centres undefined),37,-,-,-
CCc1cc(=O)oc2cc(C)c(CN3CCCC(C)C3)c(O)c12 (centres undefined),-,30.2,-,33.3
COc1cccc(NC(=O)c2ccc(CN3CCN(c4ccccc4)CC3)cc2)c1,-,-,-,37
CCCCC(=O)Nc1ccc(C(=O)N2CCC(C(=O)OCC)CC2)cc1,-,-,-,-
COP(=O)(OC)C(Nc1ccc(C)cc1)c1ccc([N+](=O)[O-])cc1 (centres undefined),.,-,-,.
O=S(=O)(CCSc1nc2ccccc2o1)c1nc2ccccc2s1,61,-,-,-
O=C(OCn1ncc(Cl)c(Cl)c1=O)c1ccc(F)cc1,-,-,44.6,32.6
CCCCC(=O)Nc1ccc(NC(=S)NC(=O)CCCCl)cc1OC,.,-,-,.
CC1(C)CC2CC(C)(CN2C(=O)c2cc(-c3ccccc3O)on2)C1 (centres undefined),78,-,-,-
O=C(NC1CCCCC1)N1CCCc2ccccc21,-,-,-,-
CC1CCCN(S(=O)(=O)c2ccc(NC(=O)CCN3C(=O)c4ccccc4C3=O)cc2)C1 (centres undefined),-,-,-,42

# From PubChem BioAssay
